Screening results from PubChem BioAssay.
Hsp70 activator: transcriptional activators of Hsp70 | activation, % at 10 µM | AID 1203 | HeLa Hsp70 promoter luciferase reporter, luminescence; scaled: vehicle 0, proteasome-inhibitor control 100% | hit rate 0.04% among 200,000;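 active means activation above the mean across all tested compounds plus 3 SD, cutoff set per campaign, cut at about 5.5% in these data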;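 further: 100% = MG132 at 30 µM as the positive control and 0% = DMSO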
S1P3 antag: blocks the human S1P3 receptor | hit rate 0.27% among 170,000 | Q99500 | CHO S1P3 NFAT-BLA reporter, FRET fluorescence, antagonist mode | inhibition, % at 4.98 µM;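 active means inhibition above the plate cutoff, the mean inhibition of test wells on that plate plus 3 SD, cut at about 28% in these data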;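 further: cells challenged with S1P at its EC80 of 0.8 µM; blue over green emission ratio from cleaved BLA substrate after 4 h stimulation; 0% = S1P-stimulated wells and 100% = unstimulated DMSO-only wells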
Target sequence (Q99500 whole entry, looked up): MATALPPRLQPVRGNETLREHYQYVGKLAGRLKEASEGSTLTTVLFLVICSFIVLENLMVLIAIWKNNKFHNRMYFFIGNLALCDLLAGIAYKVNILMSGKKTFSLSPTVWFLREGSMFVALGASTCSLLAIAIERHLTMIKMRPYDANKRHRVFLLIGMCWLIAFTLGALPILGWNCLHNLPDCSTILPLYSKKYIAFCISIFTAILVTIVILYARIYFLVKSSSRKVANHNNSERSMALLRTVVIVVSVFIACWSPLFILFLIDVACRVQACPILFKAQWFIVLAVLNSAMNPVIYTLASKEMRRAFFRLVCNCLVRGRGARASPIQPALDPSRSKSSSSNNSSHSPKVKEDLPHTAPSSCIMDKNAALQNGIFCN
Mdm2 ligase inh: blocks human Mdm2 ubiquitin ligase activity; signal enhancement, % at 5 µM; Q00987; hit rate 0.11% among 210,000; cell-based MDM2 ubiquitination luciferase reporter, 2 h; 0 = plate control, 100 = twice control, blank-subtracted;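 active means signal enhancement of 30% or more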;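 further: luminescence tracks abundance of the self-degrading MDM2-luciferase fusion protein; higher signal means inhibition of MDM2 E3 ligase activity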
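System: stable MDM2–luciferase fusion reporter cells / Input: 2000 cells seeded into each well / Schedule: 4 h settle plus 2 h compound, 37 °C / Compound: single-point 5 µM / Buffer or medium: cells held in DMEM / Benchmarks: control and blank well means / Evaluation: percent signal gain over controls, blank-subtracted / Measured by: luciferase luminescence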
CHOP inh: inhibitors of CHOP induction in ER stress response. CHO-K1 CHOP-promoter luciferase, tunicamycin-induced, 15-18 h. inhibition, % at 10 µM. hit rate 3.8% among 220,000. AID 2732;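 active means compounds that reduced the stress-induced luciferase reporter signal by more than about 70% of percent inhibition, limit read from the data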;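 further: 0% = tunicamycin plus vehicle and 100% = wells without tunicamycin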
An asterisk follows results filed as active; · = not tested or not shown. Sampled rows, rich in hits. Any-hit rate of the full collection: about 4%.

SMILES	Hsp70 activator	S1P3 antag	Mdm2 ligase inh	CHOP inh
S=C(NCCSCc1ccc(Cl)cc1)Nc1ccccc1	0	·	6	80*
CCOC(=O)N1CCN(Cc2cc(Cl)c3cccnc3c2O)CC1	0	-5	-9	83*
C=CC(C)Sc1nc2c(c(=O)n(C)c(=O)n2C)n1Cc1ccccc1Cl (stereo unspecified)	0	-4	-15	83*
Nc1c(S(=O)(=O)O)cc(Nc2ccc(Nc3nc(Cl)nc(Nc4ccc(S(=O)(=O)O)cc4)n3)c(S(=O)(=O)O)c2)c2c1C(=O)c1ccccc1C2=O	·	·	·	1
Fc1ccc(NC(=S)NCCc2ccc(Cl)cc2)cc1	0	1	2	25
COc1ccc(OCCN(C)Cc2ccccc2)cc1	0	3	-11	-14
CC(=O)c1ccc(-c2nnc(CCC(=O)N(C)Cc3c(C)nc4ccccn34)o2)s1	0	5	-7	0
CCC(=O)N1CCN(c2ccccc2NC(=O)COc2cc(C)ccc2C(C)C)CC1	0	12	-8	77*
COc1ccc(CN(C(=O)CSc2nnc(-c3ccccc3F)o2)c2ccc(F)cc2)cc1	0	-8	-2	31
O=C(Nc1ccc(N2CCOCC2)cc1)Nc1ccc(Cl)c(Cl)c1	0	·	-6	79*
Cc1ccc(-c2csc3nc4cc(C(N)=O)ccc4c(=O)n23)cc1	·	·	-3	19
Cc1ccc(C(=O)C(C)N2C(=O)NC(C)(c3ccccc3)C2=O)cc1 (stereo unspecified)	0	0	-1	14
CCOC(=O)c1cc2sccc2n1CC(=O)N1CCc2ccccc21	0	·	9	74*
CC1CCCN(Cc2c(O)ccc3c(=O)c(-c4nc5ccccc5s4)c(N)oc23)C1 (stereo unspecified)	0	·	-13	10
CC1=CC(C)(C)N2C(=O)C3(NCCc4c3[nH]c3ccccc43)c3cc(C)cc1c32 (stereo unspecified)	·	15	·	-16
CCCCCCCCCC[n+]1cccc2c3ccccc3ccc21	0	6	-60	106*
Cc1cc(=O)oc(C)c1C(=O)OCC(=O)c1ccc2ccccc2c1	0	·	-6	71*
Cc1ccc(NC(=O)COC(=O)c2ccccc2Nc2ccccc2)cc1	0	-12	2	77*
COc1ccccc1NC(=O)CSc1nnc(C2CCCCC2)n1-c1ccccc1	·	2	·	15
CCCn1c(C(=O)OC)cc2c1ccn2-c1ccc(F)cc1	0	·	-12	71*
Cc1cccc2cc(CN(Cc3ccc(F)cc3)C(=O)N(C)C)c3nnnn3c12	-1	·	-28	90*
O=C(COC(=O)c1ccc(O)cc1)Nc1ccc(Cl)cc1	0	6	-8	4
COc1ccc(-c2coc3cc(OC)cc(O)c3c2=O)cc1	0	·	-21	22
CCOC(=O)C1CCCN(C(=O)c2ccc(CNc3c(N4CCC(C)CC4)c(=O)c3=O)cc2)C1 (stereo unspecified)	0	13	92*	-5
CCNC(=S)N/N=C/c1cn(Cc2ccc(F)cc2)c2ccccc12	0	-12	-12	59
SMILES	Hsp70 activator	S1P3 antag	Mdm2 ligase inh	CHOP inh
S=c1[nH]nc(Cc2cccs2)n1-c1ccccc1	0	·	-4	-13
CCCCCc1cc(=O)oc2c(C(CCN3CCCCC3)c3ccc4c(c3)OCO4)c(OC)cc(OC)c12 (stereo unspecified)	·	·	-4	88*
COc1ccc(CC(=O)OCc2cc3cccc(C)c3[nH]c2=O)cc1	0	-1	-6	26
CCc1ccc(C2=NN(CCC(=O)NC(C)CCc3ccccc3)C(=O)CC2)cc1 (stereo unspecified)	0	-10	1	59
Cc1cccc(/C=C2/SC(=O)N(Cc3ccccc3)C2=O)n1	0	·	1	93*
CC(=O)NS(=O)(=O)c1ccc(NC(=O)c2oc3c(Cl)cccc3c2C)cc1	·	1	-11	-16
Cc1ccc(OCCN2CCN(c3ncnc4sc(C)c(C)c34)CC2)cc1	0	·	-18	72*
Cc1cccc2sc(N(CCN(C)C)C(=O)c3cc(Cl)sc3Cl)nc12	0	4	-4	72*
CCCCCCCc1nc2sc3c(c2c(=O)n1N)CC(C)(C)OC3	·	0	0	1
Cc1ccc(S(=O)(=O)C(C)C(=O)c2ccc3c(c2)OCCO3)cc1 (stereo unspecified)	0	·	-5	-9
